Calls of active or inactive are those of the source. The calls are words filed in the database; no cut-off is given here.

The test system of test [1] is Mus musculus. Briefly: Anticonvulsant activity in Swiss Albino mouse at 300 mg/kg, ip after 0.5 hr by MES test. On the set-up: dose 300 mg/kg. The class given is functional, organism-based. The procedure, abridged:
(§1)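 Mice (Swiss, 20-25 g) given i.p. doses of 30, 100 and 300 mg/kg under ADD program protocols, three per group, examined at 0.5 and 4 h in MES, scPTZ, scSTY or scPIC seizure tests. Value is the minimum dose protecting half or more of the mice.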

Test [2] relates to Mus musculus. Briefly: Anticonvulsant activity in Swiss Albino mouse at 300 mg/kg, ip after 4 hrs by MES test. The format is functional, organism-based. On the set-up: dose 300 mg/kg. The procedure, abridged:
as §1

Test [3] concerns Mus musculus. Briefly: Anticonvulsant activity in Swiss Albino mouse at 300 mg/kg, ip after 0.5 hr by scPTZ test. The format is functional, organism-based. On the set-up: dose 300 mg/kg. The procedure, abridged:
as §1

Test [4] has as its system Mus musculus. Nature of the test: Anticonvulsant activity in Swiss Albino mouse at 300 mg/kg, ip after 0.5 hr by scSTY test. On the set-up: dose 300 mg/kg. The class given is functional, organism-based. The gist of the method:
as §1

In test [5] the test system is Mus musculus. Briefly: Anticonvulsant activity in Swiss Albino mouse at 300 mg/kg, ip after 4 hrs by scSTY test. The format is functional, organism-based. On the set-up: dose 300 mg/kg. The procedure, abridged: as §1
Test [6] has as its system Mus musculus. Nature of the test: Anticonvulsant activity in Swiss Albino mouse at 300 mg/kg, ip after 0.5 hr by scPIC test. The class given is functional, organism-based. On the set-up: dose 300 mg/kg. The gist of the method:
as §1

Test [7] relates to Mus musculus. Briefly: Anticonvulsant activity in Swiss Albino mouse at 300 mg/kg, ip after 4 hrs by scPIC test. The class given is functional, organism-based. On the set-up: dose 300 mg/kg. The procedure, abridged:
as §1

The test system of test [8] is Mus musculus. Briefly: Neurotoxicity in Swiss Albino mouse at 300 mg/kg, ip after 0.5 hr by rotarod test. The format is functional, organism-based. On the set-up: dose 300 mg/kg. The procedure, abridged: (§2)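 Swiss mice (20-25 g) are trained on an accelerating rotorod (10 rpm, 3.2 cm rod), then injected i.p. at 30, 100 or 300 mg/kg, with three per group. Neurotoxicity means failure to keep equilibrium for at least 1 min in each of three trials, checked at 0.5 and 4 h. The value reported is the minimum dose affecting half or more of the mice.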
(In the rotarod test animals must keep their balance on a rotating rod.)

In test [9] the test system is Mus musculus. Nature of the test: Neurotoxicity in Swiss Albino mouse at 300 mg/kg, ip after 4 hrs by rotarod test. The format is functional, organism-based. On the set-up: dose 300 mg/kg. The procedure, abridged:
as §2

In test [10] the test system is Mus musculus. Briefly: Analgesic activity in Swiss Albino mouse assessed as number of acetic acid-induced writhing per 30 min after 100 mg/kg, ip. Conditions: route intraperitoneal. The class given is functional. The procedure, abridged:
(§3)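 Mice in groups of six dosed i.p. at 100 mg/kg, controls receiving 30% v/v PEG 400 in water. Writhing induced by i.p. 0.1 mL of 3% v/v acetic acid 1 h after drug. Writhes (abdominal stretch with at least one hind limb extended) counted over 30 min; % inhibition calculated. Mean ± SEM, Student's t test.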
In general terms: Writhing tests count abdominal constrictions after an irritant is injected.

For test [11], the system named is Mus musculus. Nature of the test: Analgesic activity in Swiss Albino mouse assessed as inhibition of acetic acid-induced writhing responses at 100 mg/kg, ip. The format is functional. Conditions: route intraperitoneal. The procedure, abridged:
as §3

The subject of test [12] is Rattus norvegicus. Briefly: Anti-cold allodynia effect in Sprague-Dawley rat CCI model assessed as duration of paw withdrawal 100 mg/kg, ip after 2 hr. The format is functional. Conditions: route intraperitoneal. The gist of the method: (§4)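 CCI by sciatic nerve ligation under pentobarbital (65 mg/kg i.p.). Rats tested at baseline and 9 days post-surgery; those with allodynia dosed i.p. 100 mg/kg, vehicle 30% v/v PEG 400 in water. Acetone (100-200 µL) misted on midplantar affected paw; withdrawal duration recorded, three samples averaged, at least 3 min apart; n = 4.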

In test [13] the test system is Rattus norvegicus. Briefly: Anti-cold allodynia effect in Sprague-Dawley rat CCI model assessed as duration of paw withdrawal 100 mg/kg, ip after 2.5 hr. The class given is functional. To be noted: route intraperitoneal. The procedure, abridged: as §4
In test [14] the test system is Rattus norvegicus. Nature of the test: Anti-cold allodynia effect in Sprague-Dawley rat CCI model assessed as duration of paw withdrawal at 100 mg/kg, ip after 0.5 hr. The class given is functional. To be noted: route intraperitoneal. The gist of the method:
as §4

The subject of test [15] is Rattus norvegicus. Nature of the test: Anti-cold allodynia effect in Sprague-Dawley rat CCI model assessed as duration of paw withdrawal 100 mg/kg, ip after 1 hr. To be noted: route intraperitoneal. The format is functional. The gist of the method: as §4
The test system of test [16] is Rattus norvegicus. Nature of the test: Anti-cold allodynia effect in Sprague-Dawley rat CCI model assessed as duration of paw withdrawal 100 mg/kg, ip after 1.5 hr. The format is functional. Conditions: route intraperitoneal. The gist of the method: as §4

One may read the inhibition in vivo as the change of the read-out against control, counted positive when it falls. As to `O=C(O)CCCNC(=O)N/N=C/c1cccc([N+](=O)[O-])c1`, the result with Mus musculus [1], with Mus musculus [2], in the test with Mus musculus [4], in the test with Mus musculus [5], with Mus musculus [8] and in the test on Mus musculus [9] was inactive. Besides, the outcome with Mus musculus [3], in the test with Mus musculus [6] and with Mus musculus [7] was Active. In addition, the Activity came out at 17.7 in the test on Mus musculus [10]; 39.5 s with Rattus norvegicus [12]; 13.7 s with Rattus norvegicus [13]; 46.3 s in the test on Rattus norvegicus [14]; 56.9 s with Rattus norvegicus [15]; 44.5 s with Rattus norvegicus [16]. Further, the inhibition in vivo at 100 mg/kg in the test with Mus musculus [11] was found to be 90%.

Values taken from ChEMBL document CHEMBL1139875, “Discovery of 4-aminobutyric acid derivatives possessing anticonvulsant and antinociceptive activities: a hybrid pharmacophore approach” (2007).
